Screens: PubChem BioAssay, several laboratories
Compounds with a hit are over-represented: about 1.6% of the library has one in this group of screens.
Neddylation inh: cullin neddylation inhibition; P61081+Q13564; 0.58% of 360,000 active; inhibition, % at 25 µM; TR-FRET cullin neddylation, biochemical; in the data active means inhibition above about 36%
Target sequence (P61081 whole entry, looked up): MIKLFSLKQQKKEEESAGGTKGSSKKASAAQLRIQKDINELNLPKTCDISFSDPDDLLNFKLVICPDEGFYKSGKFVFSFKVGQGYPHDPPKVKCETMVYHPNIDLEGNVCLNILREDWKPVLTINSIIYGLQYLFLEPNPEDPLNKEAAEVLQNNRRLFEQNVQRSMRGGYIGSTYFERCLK
Target sequence (Q13564 whole entry, looked up): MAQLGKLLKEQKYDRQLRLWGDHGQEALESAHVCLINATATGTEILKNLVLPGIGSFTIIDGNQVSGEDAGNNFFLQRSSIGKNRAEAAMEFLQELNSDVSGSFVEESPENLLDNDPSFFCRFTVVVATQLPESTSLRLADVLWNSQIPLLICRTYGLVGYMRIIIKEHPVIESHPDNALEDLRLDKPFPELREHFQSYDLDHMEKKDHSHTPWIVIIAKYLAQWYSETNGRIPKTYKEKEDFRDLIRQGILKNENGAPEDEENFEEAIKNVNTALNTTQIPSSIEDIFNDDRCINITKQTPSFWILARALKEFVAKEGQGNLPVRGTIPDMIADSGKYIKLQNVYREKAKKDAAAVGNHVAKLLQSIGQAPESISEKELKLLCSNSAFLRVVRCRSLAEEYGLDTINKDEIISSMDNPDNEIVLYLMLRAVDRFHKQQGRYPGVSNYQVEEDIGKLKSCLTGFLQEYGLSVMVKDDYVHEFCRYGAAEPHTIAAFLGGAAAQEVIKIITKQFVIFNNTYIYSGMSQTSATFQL
ASAP1 inh: blocks human ASAP1-stimulated Arf1 GTP hydrolysis | inhibition, % at 16.5 µM | 0.19% of 360,000 active | AID 624377 | GDP FP detection; in the data active means inhibition above about 25%;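 further: 0% = vehicle with enzyme and substrate and 100% = no enzyme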
Cardio protect: myocardial damage modulation in H9c2 cells | H9c2 cardiomyocytes, H2O2 injury protection, ATPLite, 2 h | protection from H2O2 cell death, % at 20 µM | 0.63% of 360,000 active;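 active means compounds giving at least 50% protection of heart cells from peroxide-induced death in the single-dose screen, raw or plate-pattern-corrected value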;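 further: 0% = DMSO wells with peroxide and 100% = DMSO wells without peroxide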
ARFGAP1 inh: inhibitors of rat ARFGAP1. 0.26% of 360,000 active. inhibition, % at 16.5 µM. Arfgap1-stimulated ARF1 GTP hydrolysis, GDP FP detection;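 active means inhibition above a per-plate limit, mean inhibition of low control wells plus 3 SD, cut at about 25% in these data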;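 further: 0% = DMSO wells with enzyme and 100% = wells lacking Arfgap1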
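Material: rat Arfgap1 catalytic domain, aa 1-136; also added: human ARF1(Δ1-17)-GTP substrate; compound dosing: one concentration, 16.5 µM, DMSO 1.26%; incubation: GTP hydrolysis reaction 2 h at 25 °C; measured by: Tracer-displacement fluorescence polarization with EDTA stop, 620/688 nm; evaluation: % inhibition from polarization; repeats: one replicate per compound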
An asterisk follows results filed as active; · = not tested or not shown.

SMILES	Neddylation inh	ASAP1 inh	Cardio protect	ARFGAP1 inh
COC(=O)c1ccc2c(=O)[nH]c(COC(=O)c3[nH]c(C)c(C(C)=O)c3C)nc2c1	5.8	12.1	72.3*	2.4
[O-][n+]1c2ccccc2cc2ccccc21	45.0*	9.6	-7.7	0.3
Cc1[nH]c2ccccc2c1/C=N/NC(=O)c1cc(-c2ccccc2)n[nH]1	25.3	-6.4	55.4*	12.6
C/C(=N\NC(=O)c1ccccc1-n1cccc1)c1ccccn1	8.8	2.8	69.2*	0.6
O=C(N[C@H](Cc1ccccc1)C(=O)NCC1CCCO1)[C@H]1O[C@@H](n2ccc(=O)[nH]c2=O)[C@H](O)[C@@H]1O (stereo partly drawn)	·	1.8	·	2.9
CCOc1cccc(Nc2cc3n(c(=O)n2)CCc2cc(OC)c(OC)cc2-3)c1	·	6.6	60.4*	10.1
CC(C)Nc1nc(Nc2ccc(C#N)cc2)c2sccc2n1	14.3	-7.6	0.3	10.6
CC(OC(=O)Cn1[nH]c(=O)c2ccccc2c1=O)C(=O)Nc1ccc(Cl)cn1 (stereo not drawn)	-26.6	-0.6	51.7*	9.7
COC(=O)c1cc2c(c3c4ccccc4n(S(=O)(=O)c4ccccc4)c13)C(=O)N(C)C2	·	5.2	·	-3.7
CC(OC(=O)CCc1nc2ccccc2c(=O)[nH]1)C(=O)NC1CCCC1 (stereo not drawn)	-1.6	0.4	54.9*	4.0
COc1ccc(-c2cc(C(=O)N3CC(C)CC(C)C3)c3ccccc3n2)cc1OC (stereo not drawn)	57.4*	7.2	10.9	-8.8
O=c1cc(-c2ccc([N+](=O)[O-])cc2)c2ccc(O)cc2o1	-13.9	-1.9	60.5*	1.0
COc1ccc(-c2nn(-c3ccccc3)cc2/C=C/C(=O)OCC(=O)Nc2ccccc2C#N)cc1	·	-5.1	-1.9	8.1
CCCCCCCCCCCCNC[C@@H]1CSCCS(=O)(=O)N1	·	16.6	·	9.8
COc1ccc(-c2cc(=O)oc3c(C)c(O)ccc23)cc1	·	-3.5	33.6	-0.3
CSc1ccc(OCC(=O)Nc2ccc(N3CCOCC3)c(Cl)c2)cc1	4.7	0.8	-3.7	8.7
COc1ccc(CCNc2nc(-c3cccnc3)nc3ccccc23)cc1OC	-3.1	3.4	50.7*	0.9
Oc1c(C(c2ccc(Cl)cc2)N2CCCC2)cc(Cl)c2cccnc12 (stereo not drawn)	23.5	2.1	72.4*	5.3
O=C(Nc1ccc2ccccc2c1)C(c1ccccc1)n1c(=O)c(-c2cc3ccccc3[nH]2)nc2ccccc21 (stereo not drawn)	·	11.7	·	10.1
C=CCN=C1NC(CCc2ccccc2)C(C(=O)OC)=C(C)N1Cc1cccc(C(F)(F)F)c1 (stereo not drawn)	·	-8.1	·	9.7
O=C(Nc1nnc(C2CC2)s1)c1cc(-c2ccccc2)nn1-c1ccccc1	9.2	-3.4	51.6*	-2.8
COc1cc(-c2cc(NC=O)c3ncc(-c4cccc(C(F)(F)F)c4)n3c2)cc(OC)c1OC	23.3	-6.8	58.6*	-6.3
COc1ccc(-c2csc(NC(=O)CCn3cnc4ccccc4c3=O)n2)cc1OC	2.9	-0.9	57.5*	-1.0
Cc1c(N=Cc2cc(Br)cc(Br)c2O)cccc1C(=O)O	32.3	-2.4	62.0*	-8.0
O=C(CSc1n[nH]c(-c2ccccc2)n1)c1ccc(O)c(O)c1	-10.7	2.6	79.5*	7.7
SMILES	Neddylation inh	ASAP1 inh	Cardio protect	ARFGAP1 inh
CC(C)(C)OC(=O)N1CCC[C@H]1c1nnc(SCC(=O)Nc2ccc(Br)cc2)o1	1.1	0.9	60.4*	-1.5
CCOC(=O)c1c(-c2ccccc2)n(C)c2ccc(O)cc12	41.8*	2.9	-2.9	2.8
COC(=O)[C@]12C[C@H](CC(=O)NCCC(C)C)C(=O)N(Cc3ccccc3)C1=C[C@H](C(C)C)O[C@@H]2C1CC1	·	3.3	·	13.9
C/C(=N\NC(=O)CCCNc1ccccc1)c1ccncc1	0.5	1.4	-0.6	7.0
CCCCNc1cccc2c1S(=O)(=O)N[C@@H](CC(C)C)CO2	·	6.4	·	10.4
CCn1c2ccccc2c2nc3cc(OC)c(OC)cc3nc21	48.0*	1.1	50.9*	10.4
NC(=O)c1nsc(C(=O)N(c2ccccc2F)C(C(=O)NCc2ccccc2)c2ccc(O)cc2)c1N (stereo not drawn)	-49.0	2.2	50.7*	10.5
Cc1c(O)ccc2c(-c3ccccc3)cc(=O)oc12	·	-1.4	83.9*	-10.4
